According to ChEMBL document CHEMBL1124025, “(Acyloxy)alkyl carbamates as novel bioreversible prodrugs for amines: increased permeation through biological membranes” (J Med Chem, 1988):

Columns and labels:
Rattus norvegicus = species on record: Rattus norvegicus; assay: Percent diffusion through fuzzy rat skin after 48 h of incubation; type: ADME; details: in vitro
Outline: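 Whole ventral and dorsal skin from 8-week fuzzy rats (about 250 g) mounted in diffusion cells. Receptor was pH 7.0 phosphate-buffered 0.15 M NaCl with 22 ppm gentamicin. Ethanolic test solution spread on the skin surface. Cells occluded at 32 °C, stirred at 150 rpm, and 0.2 mL sampled with buffer replacement over 48 h. HPLC/UV quantitation; run in triplicate.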

[1] = Hydrolysis half-life at 37 degree C in phosphate buffer at pH 7.4; type: ADME
Outline: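 Done as for the plasma runs but in pH 7.4 Sorensen's buffer at 37 °C. 0.1–0.2 mg prodrug added from a small DMSO drop, sampled at time points, and analysed by direct-injection HPLC for prodrug loss and/or parent amine formation. External-standard quantitation.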

[2] = Hydrolysis half-life at 37 degree C in rat plasma; type: ADME
Outline: (§1)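 0.1–0.2 mg prodrug in a small drop of DMSO, mixed with 1 mL plasma held at 37 °C in a thermostated water bath. Samples drawn at intervals and injected directly onto HPLC to follow loss of prodrug and/or appearance of the parent amine; concentrations by external standard from peak areas. Half-life derived from the time course.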

[3] = Hydrolysis half-life at 37 degree C in dog plasma; type: ADME, Canis lupus familiaris; outline: as §1

Row | SMILES | Diffusion (Rattus norvegicus) [%] | half-life [1] [h] | half-life [2] [min] | half-life [3] [min]
1 | CC(=O)OCOC(=O)N(CC(O)COc1nsnc1N1CCOCC1)C(C)(C)C (stereo not drawn) | 0.53 | 23.5 | 3 | 9.7
2 | CC(C)(C)NC[C@H](O)COc1nsnc1N1CCOCC1 [TIMOLOL] | 18.14 |  |  | 
3 | CC(C)NCC(O)COc1ccc(CC(N)=O)cc1 (stereo not drawn) [ATENOLOL] | 0.13 |  |  | 
4 | CC(C)NCC(O)COc1cccc2[nH]ccc12 (stereo not drawn) [PINDOLOL] | 0.03 |  |  | 

Further lines, results first:

Row | Diffusion (Rattus norvegicus) [%] | half-life [1] [h] | half-life [2] [min] | half-life [3] [min] | SMILES
5 | 0.45 | 44.5 | 3 |  | CC(=O)OC(C)OC(=O)N(CC(O)COc1cccc2ccccc12)C(C)C (stereo not drawn)
6 | 0.35 |  |  |  | CC(=O)OC(C)OC(=O)N(CC(O)COc1cccc2[nH]ccc12)C(C)C (stereo not drawn)
7 | 2.4 |  |  |  | CC(C)NCC(O)COc1cccc2ccccc12 (stereo not drawn) [PROPRANOLOL]
8 | 0.49 |  |  |  | CC(=O)OC(C)OC(=O)N(CC(O)COc1ccc(CC(N)=O)cc1)C(C)C (stereo not drawn)
